In ChEMBL document CHEMBL4316638, “Bioactive Meroterpenoids and Isocoumarins from the Mangrove-Derived Fungus Penicillium sp. TGM112” (J Nat Prod, 2019):
In brackets after ≈: the same amount, converted by molar mass. Activity calls are given as the source filed them. No cut-off for these calls is given here.

What was measured:
[1] = tested on: Staphylococcus aureus; test: Antibacterial activity against methicillin-resistant Staphylococcus aureus ATCC 33591 by microplate assay; assay type: functional, organism-based
Method in brief: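 MRSA (ATCC 33591) was one strain in a panel of six pathogenic bacteria: four general and two marine Vibrio. Assayed by the microplate method, with ciprofloxacin as positive control.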

[2] = tested on: HeLa; test: Cytotoxicity against human HeLa cells measured after 7 days by MTT assay; assay type: functional, cell-based
[3] = tested on: Vibrio alginolyticus; test: Antibacterial activity against Vibrio alginolyticus ATCC 17749 by microplate assay; assay type: functional, organism-based; conditions: NBRC 15630 = ATCC 17749
[4] = tested on: A549; test: Cytotoxicity against human A549 cells measured after 7 days by MTT assay; assay type: functional, cell-based
[5] = tested on: HepG2; test: Cytotoxicity against human HepG2 cells measured after 7 days by MTT assay; assay type: functional, cell-based
[6] = tested on: Staphylococcus aureus; test: Antibacterial activity against Staphylococcus aureus ATCC 25923 by microplate assay; assay type: functional, organism-based
[7] = tested on: Escherichia coli; test: Antibacterial activity against Escherichia coli ATCC 25922 by microplate assay; assay type: functional, organism-based
[8] = tested on: Bacillus cereus; test: Antibacterial activity against Bacillus cereus ATCC 11778 by microplate assay; assay type: functional, organism-based
[9] = tested on: RAW264.7; test: Inhibition of LPS-induced nitric oxide production in mouse RAW264.7 cells preincubated for 30 mins followed by LPS-stimulation and measured after 24 hrs by Griess assay; assay type: functional, cell-based
Method in brief: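 RAW264.7 macrophages seeded at 50 000 cells/well and grown 24 h, then exposed to compound for 30 min at 37 °C before LPS (100 ng/mL) co-incubation for 24 h. Nitrite in supernatant measured by Griess reagent (10 min mixing), absorbance 540 nm. Compounds from 10 mM DMSO stocks; final DMSO ≤0.1%. Dexamethasone positive control. Triplicate runs; IC50 calculated.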

[10] = tested on: Vibrio parahaemolyticus; test: Antibacterial activity against Vibrio parahaemolyticus ATCC 17802 by microplate assay; assay type: functional, organism-based
[11] = tested on: Caenorhabditis elegans; test: Insecticidal activity against Caenorhabditis elegans measured at 12 […]; assay type: functional, organism-based
Method in brief: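 L1 C. elegans (30−40 worms/well) in S medium with E. coli OP50 and chloramphenicol, exposed to compound at 40, 20, 10, 5, 1 and 0 μg/mL diluted in filter-sterilized M-9; 3 replicates per treatment. Plates sealed, kept at 24 °C for 60 h in the dark; dead larvae counted at 12, 24, 36, 48, 60. M-9 negative control, levamisole 1 mg/mL positive control.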

[12] = tested on: Helicoverpa armigera; test: Insecticidal activity against Helicoverpa armigera hubner measured every other day for 8 days starting from 2 days post dosing; assay type: functional, organism-based
Method in brief: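 Neonate H. armigera larvae fed artificial diet dosed with serial dilutions of compound (1 mg/mL in DMSO) at 200, 100, 50, 25 and 12.5 μL/well in six-well plates; three groups of three larvae, 3 replicates per treatment. Held at 25 ± 1 °C, 80% relative humidity. Dead larvae counted on days 2, 4, 6, 8. DMSO negative, azadirachtin positive, plain diet blank controls.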

SMILES	Activity [1]	Activity [2]	Activity [3]	Activity [4]	Activity [5]	Activity [6]	Activity [7]	Activity [8]	inhibition [9]	Activity [10]	EC50 [11]	IC50 [12]
COc1ccc2c(c1O)C(=O)O[C@H](CCCO)C2	inactive	inactive	inactive	inactive	inactive	inactive	inactive	inactive	inactive	inactive		
C=C1[C@]2(C)C(=O)[C@]3(O)[C@@H](C)OC(=O)[C@]13[C@@]1(C)CC[C@@]3(C=CC(=O)OC3(C)C)C(C)=C1[C@@H]2OC(C)=O	inactive	inactive	inactive	inactive	inactive	inactive	inactive	inactive	inactive	inactive		
COc1c(O)ccc2c1C(=O)O[C@H](CCC[C@@H](C)O)C2	inactive	inactive	inactive	inactive	inactive	inactive	inactive	inactive	inactive	inactive		
O=C1O[C@H](CCCO)Cc2cccc(O)c21	inactive	inactive	inactive	inactive	inactive	inactive	inactive	inactive	inactive	inactive		
CC(=O)CCC[C@@H]1Cc2cccc(O)c2C(=O)O1	inactive	inactive	inactive	inactive	inactive	inactive	inactive	inactive	inactive	inactive		
C=C1[C@@]23C(=O)O[C@H](C)[C@]24O[C@@]2(C(=C)[C@]5(C=CC(=O)OC5(C)C)CC[C@]32C)[C@H](O)[C@@]1(C)OC4=O	inactive	inactive	inactive	inactive	inactive	inactive	inactive	inactive	inactive	inactive	38.2 µg/mL (≈ 83.7 µM)	
C=C1[C@@]23C(=O)O[C@H](C)[C@]24O[C@@]2(C(=C)[C@]5(CCC(=O)OC5(C)C)C[C@@H](O)[C@]32C)[C@H](OC(C)=O)[C@@]1(C)OC4=O	inactive	inactive	inactive	inactive	inactive	inactive	inactive	inactive	inactive	inactive		50 µg/mL (≈ 96.8 µM)
COC(=O)CC[C@@H]1Cc2ccc(O)c(OC)c2C(=O)O1	inactive	inactive	inactive	inactive	inactive	inactive	inactive	inactive	inactive	inactive		200 µg/mL (≈ 714 µM)
CC(=O)OCCC[C@@H]1Cc2cccc(O)c2C(=O)O1	inactive	inactive	inactive	inactive	inactive	inactive	inactive	inactive	inactive	inactive		
COc1c(O)ccc2c1C(=O)O[C@H](CCCC(C)=O)C2	inactive	inactive	inactive	inactive	inactive	inactive	inactive	inactive	inactive	inactive		
C[C@@H](O)CCC[C@@H]1Cc2c(O)ccc(O)c2C(=O)O1	inactive	inactive	inactive	inactive	inactive	inactive	inactive	inactive	inactive	inactive		100 µg/mL (≈ 376 µM)
C=C1[C@@]23C(=O)O[C@H](C)[C@@]2(O)C(=O)O[C@]1(C)[C@@H](O)C1=C2COC4CC(=O)OC(C)(C)[C@@]24CC[C@@]13C (stereo partly specified)	inactive	inactive	inactive	inactive	inactive	inactive	inactive	inactive	inactive	inactive	19.1 µg/mL (≈ 40.3 µM)	
CC(=O)CCC[C@@H]1C[C@@H]2C[C@@H](O)CC(O)=C2C(=O)O1	inactive	inactive	inactive	inactive	inactive	inactive	inactive	inactive	inactive	inactive		200 µg/mL (≈ 745 µM)
C/C=C(\C)C(=O)O[C@H]1C[C@@H](OC(C)=O)[C@@]2(C(=O)OC)CO[C@H]3[C@@H](O)[C@@](C)([C@]45O[C@@]4(C)[C@H]4C[C@@H]5O[C@@H]5OC=C[C@@]54O)[C@H]4[C@]1(CO[C@]4(O)C(=O)OC)[C@@H]32 [AZADIRACTIN]												25 µg/mL (≈ 34.7 µM)
C=C1[C@@]23C(=O)O[C@H](C)[C@@]2(O)C(=O)O[C@]1(C)[C@@H](OC(C)=O)C1=C(C)[C@]2(CCC(=O)OC2(C)C)CC[C@@]13C	inactive	inactive	inactive	inactive	inactive	inactive	inactive	inactive	inactive	inactive		50 µg/mL (≈ 99.5 µM)
C[C@H](O)CCC[C@@H]1C[C@@H]2C[C@@H](O)CC(O)=C2C(=O)O1	inactive	inactive	inactive	inactive	inactive	inactive	inactive	inactive	inactive	inactive		200 µg/mL (≈ 740 µM)
c1ccc([C@H]2CN3CCSC3=N2)cc1 [LEVAMISOLE]											4.8 µg/mL (≈ 23.5 µM)	
C[C@@H](O)CCC[C@H]1OC(=O)c2c(O)cccc2[C@@H]1O	inactive	inactive	inactive	inactive	inactive	inactive	inactive	inactive	inactive	inactive		100 µg/mL (≈ 376 µM)
